Reference: ChEMBL document CHEMBL1165965, “Synthesis and structure-activity relationships of 1,2,3,4-tetrahydropyrido[2,3-b]pyrazines as potent and selective inhibitors of the anaplastic lymphoma kinase” (Bioorg Med Chem, 2010)

Columns and labels:
[1] = target: T1, cGMP-dependent protein kinase 2 (Homo sapiens) (UniProt Q13237); test: Inhibition of PRKG2 at 1 uM
T1 sequence (whole entry): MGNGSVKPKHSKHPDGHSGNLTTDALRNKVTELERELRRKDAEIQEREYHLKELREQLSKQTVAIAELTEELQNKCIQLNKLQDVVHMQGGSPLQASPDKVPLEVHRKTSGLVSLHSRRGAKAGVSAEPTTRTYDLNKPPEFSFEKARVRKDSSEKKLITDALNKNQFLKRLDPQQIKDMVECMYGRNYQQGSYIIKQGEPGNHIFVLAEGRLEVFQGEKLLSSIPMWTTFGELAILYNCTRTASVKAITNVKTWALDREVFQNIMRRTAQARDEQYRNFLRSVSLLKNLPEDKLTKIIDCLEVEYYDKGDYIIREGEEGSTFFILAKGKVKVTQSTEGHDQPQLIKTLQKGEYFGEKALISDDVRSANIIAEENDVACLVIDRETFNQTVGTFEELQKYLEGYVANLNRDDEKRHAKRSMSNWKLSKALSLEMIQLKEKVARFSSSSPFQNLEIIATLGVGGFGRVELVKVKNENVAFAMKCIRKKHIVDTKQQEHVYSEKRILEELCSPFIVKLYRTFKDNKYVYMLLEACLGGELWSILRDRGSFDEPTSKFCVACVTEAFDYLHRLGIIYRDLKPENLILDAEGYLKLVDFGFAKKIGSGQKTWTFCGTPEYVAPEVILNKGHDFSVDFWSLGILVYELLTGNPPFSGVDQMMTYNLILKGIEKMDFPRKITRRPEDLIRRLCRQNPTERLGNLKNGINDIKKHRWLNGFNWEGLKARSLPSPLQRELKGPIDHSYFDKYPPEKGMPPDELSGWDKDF

[2] = target: Death-associated protein kinase 1 (Homo sapiens) (UniProt P53355); test: Inhibition of DAPK1 at 1 uM
Sequence of Death-associated protein kinase 1 (Homo sapiens) (P53355 whole entry, looked up): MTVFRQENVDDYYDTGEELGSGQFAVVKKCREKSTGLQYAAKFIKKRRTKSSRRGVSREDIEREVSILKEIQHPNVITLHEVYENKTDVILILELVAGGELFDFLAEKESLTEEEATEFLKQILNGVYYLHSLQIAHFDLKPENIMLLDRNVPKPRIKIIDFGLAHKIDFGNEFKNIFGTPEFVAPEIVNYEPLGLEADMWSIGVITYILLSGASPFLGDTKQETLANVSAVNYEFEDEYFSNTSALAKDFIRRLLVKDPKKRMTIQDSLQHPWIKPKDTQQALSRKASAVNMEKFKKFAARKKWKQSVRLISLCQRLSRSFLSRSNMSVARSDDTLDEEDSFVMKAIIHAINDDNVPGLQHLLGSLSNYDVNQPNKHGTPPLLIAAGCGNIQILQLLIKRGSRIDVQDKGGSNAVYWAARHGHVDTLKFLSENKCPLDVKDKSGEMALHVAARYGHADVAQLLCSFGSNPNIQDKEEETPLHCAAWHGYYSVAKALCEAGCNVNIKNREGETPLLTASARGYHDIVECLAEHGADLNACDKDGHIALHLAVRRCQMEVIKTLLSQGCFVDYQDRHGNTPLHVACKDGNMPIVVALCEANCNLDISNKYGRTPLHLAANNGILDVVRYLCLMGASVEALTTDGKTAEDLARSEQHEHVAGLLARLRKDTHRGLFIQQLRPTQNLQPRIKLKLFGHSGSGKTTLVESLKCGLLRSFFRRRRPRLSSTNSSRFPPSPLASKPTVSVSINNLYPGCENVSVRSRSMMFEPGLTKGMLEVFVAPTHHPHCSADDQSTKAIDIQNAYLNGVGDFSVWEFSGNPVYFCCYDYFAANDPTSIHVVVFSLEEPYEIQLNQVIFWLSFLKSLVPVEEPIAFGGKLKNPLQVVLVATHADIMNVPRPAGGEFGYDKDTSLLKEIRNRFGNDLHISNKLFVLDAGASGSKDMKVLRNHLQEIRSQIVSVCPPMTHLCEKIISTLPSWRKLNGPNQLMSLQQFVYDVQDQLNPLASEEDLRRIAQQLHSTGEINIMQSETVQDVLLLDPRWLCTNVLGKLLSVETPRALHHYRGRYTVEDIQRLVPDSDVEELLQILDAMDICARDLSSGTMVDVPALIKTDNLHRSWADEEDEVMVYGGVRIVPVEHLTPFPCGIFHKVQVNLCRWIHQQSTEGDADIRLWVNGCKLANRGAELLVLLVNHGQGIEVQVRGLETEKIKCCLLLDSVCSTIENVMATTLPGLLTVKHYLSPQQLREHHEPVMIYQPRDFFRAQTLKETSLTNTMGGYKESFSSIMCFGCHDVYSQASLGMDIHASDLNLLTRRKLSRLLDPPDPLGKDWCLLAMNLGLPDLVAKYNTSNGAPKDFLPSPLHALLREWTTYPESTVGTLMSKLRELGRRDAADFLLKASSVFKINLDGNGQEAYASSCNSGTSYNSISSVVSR
Procedure, shortened: (§1)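 Single-concentration screen using Ambit Bioscience KINOMEscan technology across a panel of 250–400 kinases. Per-kinase inhibition from this screen was summarized as S(90), the fraction of kinases inhibited by more than 90%.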

[3] = target: T2, Serine/threonine-protein kinase RIO3 (Homo sapiens) (UniProt O14730); test: Inhibition of RIOK3 at 1 uM
T2 sequence (whole entry): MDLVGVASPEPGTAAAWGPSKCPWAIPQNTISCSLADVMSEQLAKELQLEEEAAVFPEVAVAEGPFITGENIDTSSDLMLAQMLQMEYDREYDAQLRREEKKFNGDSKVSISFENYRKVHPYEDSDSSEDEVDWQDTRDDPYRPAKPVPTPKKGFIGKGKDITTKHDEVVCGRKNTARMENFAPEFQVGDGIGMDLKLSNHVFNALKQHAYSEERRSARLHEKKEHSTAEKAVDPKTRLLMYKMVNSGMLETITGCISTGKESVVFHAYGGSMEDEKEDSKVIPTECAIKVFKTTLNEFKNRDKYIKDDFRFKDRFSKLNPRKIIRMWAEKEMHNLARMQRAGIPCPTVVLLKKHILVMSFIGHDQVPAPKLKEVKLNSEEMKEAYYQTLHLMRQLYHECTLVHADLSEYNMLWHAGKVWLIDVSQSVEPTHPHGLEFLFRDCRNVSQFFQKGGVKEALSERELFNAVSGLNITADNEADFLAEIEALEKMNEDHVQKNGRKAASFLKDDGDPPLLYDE

[4] = Inhibition of FLT3 ITD mutant at 1 uM
Procedure, shortened: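 Single-concentration screen on the Ambit KINOMEscan platform, run against a panel of 250–400 kinases. Per-kinase inhibition was also summarized as S(90), the fraction of kinases inhibited by more than 90%.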

[5] = target: T3, Ephrin type-B receptor 1 (Homo sapiens) (UniProt P54762); test: Inhibition of EPHB1 at 1 uM; procedure, shortened: as §1
T3 sequence (whole entry): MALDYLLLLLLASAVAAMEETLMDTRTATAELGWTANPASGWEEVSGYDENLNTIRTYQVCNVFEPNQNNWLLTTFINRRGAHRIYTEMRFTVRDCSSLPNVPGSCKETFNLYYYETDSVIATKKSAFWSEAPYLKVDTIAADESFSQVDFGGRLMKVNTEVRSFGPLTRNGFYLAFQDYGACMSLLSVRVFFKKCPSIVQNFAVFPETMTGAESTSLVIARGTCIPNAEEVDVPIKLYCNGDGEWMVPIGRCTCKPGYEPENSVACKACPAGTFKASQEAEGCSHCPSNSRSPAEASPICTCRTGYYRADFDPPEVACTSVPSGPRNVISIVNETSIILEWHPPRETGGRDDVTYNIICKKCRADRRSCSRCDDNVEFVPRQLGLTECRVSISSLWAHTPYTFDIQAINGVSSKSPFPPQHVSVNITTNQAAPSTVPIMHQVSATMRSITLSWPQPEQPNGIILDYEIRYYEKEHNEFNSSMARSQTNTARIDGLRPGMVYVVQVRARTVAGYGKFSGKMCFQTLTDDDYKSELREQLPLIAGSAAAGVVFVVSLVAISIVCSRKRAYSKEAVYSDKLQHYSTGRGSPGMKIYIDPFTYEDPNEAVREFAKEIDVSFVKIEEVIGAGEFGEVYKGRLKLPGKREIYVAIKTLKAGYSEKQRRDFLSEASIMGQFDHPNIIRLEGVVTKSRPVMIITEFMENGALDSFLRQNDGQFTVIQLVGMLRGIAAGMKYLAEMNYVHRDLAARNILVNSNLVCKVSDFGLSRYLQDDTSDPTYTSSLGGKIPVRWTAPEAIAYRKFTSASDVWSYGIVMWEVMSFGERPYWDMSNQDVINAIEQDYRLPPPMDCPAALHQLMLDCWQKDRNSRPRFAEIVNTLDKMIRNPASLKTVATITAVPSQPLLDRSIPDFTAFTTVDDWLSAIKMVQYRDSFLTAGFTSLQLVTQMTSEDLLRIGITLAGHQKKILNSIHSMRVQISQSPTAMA

[6] = target: cAMP-dependent protein kinase catalytic subunit alpha (Homo sapiens) (UniProt P17612); test: Inhibition of PKAC-alpha at 1 uM
[7] = test system: Tyrosine-protein kinase ABL1 (Homo sapiens), P00519 [T315I]; test: Inhibition of ABL1 T315I mutant at 1 uM
Procedure, shortened: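 Ambit KINOMEscan screen at a single concentration across a 250–400 kinase panel, recorded as percent inhibition. Selectivity was expressed as S(90), the fraction of kinases inhibited >90%.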

[8] = target: Mitogen-activated protein kinase 3 (Homo sapiens) (UniProt P27361); test: Inhibition of ERK1 at 1 uM; procedure, shortened: as §1
Sequence of Mitogen-activated protein kinase 3 (Homo sapiens) (P27361 whole entry): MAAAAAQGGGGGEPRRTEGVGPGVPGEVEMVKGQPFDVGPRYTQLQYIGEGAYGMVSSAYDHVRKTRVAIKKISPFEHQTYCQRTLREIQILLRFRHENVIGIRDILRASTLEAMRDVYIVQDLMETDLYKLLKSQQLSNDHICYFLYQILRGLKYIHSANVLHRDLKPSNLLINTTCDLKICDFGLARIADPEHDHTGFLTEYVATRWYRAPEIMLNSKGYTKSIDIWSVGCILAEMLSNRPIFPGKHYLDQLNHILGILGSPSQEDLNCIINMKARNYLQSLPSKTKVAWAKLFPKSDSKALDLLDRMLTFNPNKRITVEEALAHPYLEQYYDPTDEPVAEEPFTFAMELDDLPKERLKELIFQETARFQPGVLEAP

[9] = target: Phosphatidylinositol 4-phosphate 5-kinase type-1 alpha (Homo sapiens) (UniProt Q99755); test: Inhibition of PIP5K1A at 1 uM
Sequence of Phosphatidylinositol 4-phosphate 5-kinase type-1 alpha (Homo sapiens) (Q99755 whole entry): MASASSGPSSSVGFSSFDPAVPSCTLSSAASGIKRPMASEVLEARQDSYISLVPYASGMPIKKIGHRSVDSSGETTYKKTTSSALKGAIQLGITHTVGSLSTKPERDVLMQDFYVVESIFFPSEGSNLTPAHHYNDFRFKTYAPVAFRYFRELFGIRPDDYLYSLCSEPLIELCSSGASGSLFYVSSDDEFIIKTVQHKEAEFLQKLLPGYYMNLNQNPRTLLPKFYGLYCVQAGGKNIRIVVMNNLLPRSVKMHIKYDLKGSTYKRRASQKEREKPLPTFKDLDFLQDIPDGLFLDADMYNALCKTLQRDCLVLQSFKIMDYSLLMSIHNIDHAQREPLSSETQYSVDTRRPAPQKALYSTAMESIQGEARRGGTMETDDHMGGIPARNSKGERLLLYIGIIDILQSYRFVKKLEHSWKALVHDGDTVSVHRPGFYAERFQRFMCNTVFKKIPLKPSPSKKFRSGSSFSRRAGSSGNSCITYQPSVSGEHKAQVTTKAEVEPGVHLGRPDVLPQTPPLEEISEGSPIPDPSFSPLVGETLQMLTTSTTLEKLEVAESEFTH

inhibition [1] | inhibition [3] | inhibition [4] | inhibition [5] | inhibition [6] | inhibition [7] | inhibition [8] | inhibition [9] | Structure (SMILES) | inhibition [2]
< 50% | < 50% | < 50% | < 50% | < 50% | < 50% | < 50% | < 50% | CN1CCN(c2ccc(-c3cnc4c(c3)N(Cc3cc(Cl)ccc3Cl)CCN4)cn2)CC1 | < 50%
< 50% | < 50% | 90% | < 50% | – | < 50% | < 50% | < 50% | CN1CCN(c2ccc(-c3cnc4c(c3)N(Cc3cc(Cl)ccc3C(F)(F)F)CCN4)cn2)CC1 | < 50%
< 50% | < 50% | < 50% | < 50% | < 50% | < 50% | < 50% | < 50% | COC1CCN(C(=O)c2ccc(-c3cnc4c(c3)N(Cc3cc(Cl)ccc3C(F)(F)F)CCN4)cc2)CC1 | < 50%
< 50% | < 50% | < 50% | < 50% | < 50% | < 50% | < 50% | < 50% | O=C(c1ccc(-c2cnc3c(c2)N(Cc2cc(Cl)ccc2C(F)(F)F)CCN3)cc1)N1CCCCC1 | < 50%
< 50% | < 50% | 74% | < 50% | < 50% | < 50% | < 50% | < 50% | FC(F)(F)c1ccc(Cl)cc1CN1CCNc2ncc(-c3ccnc(N4CCNCC4)c3)cc21 | < 50%
< 50% | < 50% | < 50% | < 50% | < 50% | < 50% | < 50% | < 50% | CC(=O)N1CCN(c2cc(-c3cnc4c(c3)N(Cc3cc(Cl)ccc3C(F)(F)F)CCN4)ccn2)CC1 | < 50%
< 50% | < 50% | < 50% | < 50% | < 50% | – | < 50% | < 50% | O=C(O)c1ccc(-c2cnc3c(c2)N(Cc2cc(Cl)ccc2C(F)(F)F)CCN3)cc1 | < 50%
< 50% | < 50% | < 50% | < 50% | < 50% | 83.2% | < 50% | < 50% | O=C(c1ccc(-c2cnc3c(c2)N(Cc2cc(Cl)ccc2C(F)(F)F)CCN3)cc1)N1CCC(N2CCCC2)CC1 | < 50%
< 50% | < 50% | < 50% | < 50% | – | 95% | < 50% | < 50% | CN1CCN(c2ccc(-c3cnc4c(c3)N(Cc3c(F)ccc(F)c3Cl)CCN4)cn2)CC1 | < 50%
< 50% | < 50% | < 50% | < 50% | < 50% | 80.4% | < 50% | < 50% | CN1CCN(c2ccc(-c3cnc4c(c3)N(Cc3cc(F)ccc3F)CCN4)cn2)CC1 | < 50%
